Results published in ChEMBL document CHEMBL2407090, “Design, synthesis, and optimization of novel epoxide incorporating peptidomimetics as selective calpain inhibitors” (J Med Chem, 2013).

Columns and labels:
[1] = target: T1, Calpain-1 catalytic subunit (Homo sapiens, UniProt P07384); test: Inhibition of human erythrocyte full length Cal1 using (DABCYL)TPLK-SPPSPR-(EDANS) as substrate after 20 min by FRET assay
T1 sequence (P07384 whole entry): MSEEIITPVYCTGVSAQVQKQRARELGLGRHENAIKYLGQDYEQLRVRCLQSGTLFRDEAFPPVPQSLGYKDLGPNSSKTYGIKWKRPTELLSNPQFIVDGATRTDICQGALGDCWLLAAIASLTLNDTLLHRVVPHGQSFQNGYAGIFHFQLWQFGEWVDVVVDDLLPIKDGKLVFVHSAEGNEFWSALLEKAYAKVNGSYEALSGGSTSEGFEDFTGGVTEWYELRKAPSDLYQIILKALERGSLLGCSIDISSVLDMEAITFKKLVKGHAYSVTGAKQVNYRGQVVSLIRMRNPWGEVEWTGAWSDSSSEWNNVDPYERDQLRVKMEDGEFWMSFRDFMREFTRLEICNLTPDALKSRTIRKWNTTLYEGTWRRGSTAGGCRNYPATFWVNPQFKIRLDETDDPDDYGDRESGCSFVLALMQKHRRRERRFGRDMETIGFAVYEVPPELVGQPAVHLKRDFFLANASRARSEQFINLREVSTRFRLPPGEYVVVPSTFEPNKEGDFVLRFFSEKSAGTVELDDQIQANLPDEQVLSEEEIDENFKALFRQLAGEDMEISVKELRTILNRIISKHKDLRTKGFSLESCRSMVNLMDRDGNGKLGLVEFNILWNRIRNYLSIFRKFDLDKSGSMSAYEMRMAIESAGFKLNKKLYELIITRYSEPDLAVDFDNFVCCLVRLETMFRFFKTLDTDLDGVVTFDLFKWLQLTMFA

[2] = target: T2, Papain (Carica papaya, UniProt P00784); test: Inhibition of papain after using SucLLVYAMC as substrate by FRET assay
T2 sequence (P00784 whole entry): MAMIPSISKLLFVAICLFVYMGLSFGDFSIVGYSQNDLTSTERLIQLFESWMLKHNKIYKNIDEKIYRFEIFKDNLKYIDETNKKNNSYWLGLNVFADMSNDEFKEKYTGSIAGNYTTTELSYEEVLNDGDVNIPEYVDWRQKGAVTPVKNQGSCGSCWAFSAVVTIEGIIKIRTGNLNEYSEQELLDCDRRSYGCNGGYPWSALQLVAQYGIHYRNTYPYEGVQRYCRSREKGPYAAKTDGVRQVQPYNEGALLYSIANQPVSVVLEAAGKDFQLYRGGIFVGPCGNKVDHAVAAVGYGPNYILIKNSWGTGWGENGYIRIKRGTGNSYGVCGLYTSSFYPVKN
Procedure, shortened: (§1)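 Enzyme (full-length porcine calpain 156 nM, with 1 mM CaCl2; or papain 236 pM) in 50 mM HEPES pH 7.6, 100 mM NaCl, 1 mM TCEP, 30 μM Suc-LLVY-AMC, inhibitor 0.5–50 μM; organic solvent <2 %, 30 °C. AMC release followed over time (Ex 346/Em 444 nm). Inhibition constants from varied enzyme and inhibitor concentrations; mean ± S.D. of triplicates.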

[3] = target: T3, Calpain-1 catalytic subunit (Sus scrofa, UniProt P35750); test: Inhibition of pig full length Cal1 after using SucLLVYAMC as substrate by FRET assay; procedure, shortened: as §1
T3 sequence (P35750 whole entry): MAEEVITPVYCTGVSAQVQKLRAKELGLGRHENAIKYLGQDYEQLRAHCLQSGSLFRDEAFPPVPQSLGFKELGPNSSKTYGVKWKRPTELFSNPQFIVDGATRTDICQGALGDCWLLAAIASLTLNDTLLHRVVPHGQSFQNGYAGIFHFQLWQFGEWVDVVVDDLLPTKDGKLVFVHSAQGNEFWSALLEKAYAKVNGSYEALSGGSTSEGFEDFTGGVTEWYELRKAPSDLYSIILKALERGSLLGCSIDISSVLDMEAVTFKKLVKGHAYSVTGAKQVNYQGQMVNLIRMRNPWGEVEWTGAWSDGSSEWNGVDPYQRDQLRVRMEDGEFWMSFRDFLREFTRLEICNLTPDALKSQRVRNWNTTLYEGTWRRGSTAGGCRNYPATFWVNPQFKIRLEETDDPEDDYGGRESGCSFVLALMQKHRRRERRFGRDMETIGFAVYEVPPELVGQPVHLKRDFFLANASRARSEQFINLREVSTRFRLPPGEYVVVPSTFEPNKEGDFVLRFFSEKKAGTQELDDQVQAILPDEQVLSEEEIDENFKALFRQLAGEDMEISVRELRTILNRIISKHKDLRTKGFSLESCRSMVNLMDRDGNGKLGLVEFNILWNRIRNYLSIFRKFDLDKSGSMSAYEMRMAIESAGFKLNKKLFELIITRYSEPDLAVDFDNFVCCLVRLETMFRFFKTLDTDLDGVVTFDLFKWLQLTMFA

[4] = target: T4, Calpain-1 catalytic subunit (Rattus norvegicus) (UniProt P97571); test: Binding affinity to recombinant rat […] Cal1 catalytic domain expressed in Escherichia coli BL21(DE3) assessed as modification of active site cysteine at 1 uM by LC-MS/MS analysis
T4 sequence (whole entry): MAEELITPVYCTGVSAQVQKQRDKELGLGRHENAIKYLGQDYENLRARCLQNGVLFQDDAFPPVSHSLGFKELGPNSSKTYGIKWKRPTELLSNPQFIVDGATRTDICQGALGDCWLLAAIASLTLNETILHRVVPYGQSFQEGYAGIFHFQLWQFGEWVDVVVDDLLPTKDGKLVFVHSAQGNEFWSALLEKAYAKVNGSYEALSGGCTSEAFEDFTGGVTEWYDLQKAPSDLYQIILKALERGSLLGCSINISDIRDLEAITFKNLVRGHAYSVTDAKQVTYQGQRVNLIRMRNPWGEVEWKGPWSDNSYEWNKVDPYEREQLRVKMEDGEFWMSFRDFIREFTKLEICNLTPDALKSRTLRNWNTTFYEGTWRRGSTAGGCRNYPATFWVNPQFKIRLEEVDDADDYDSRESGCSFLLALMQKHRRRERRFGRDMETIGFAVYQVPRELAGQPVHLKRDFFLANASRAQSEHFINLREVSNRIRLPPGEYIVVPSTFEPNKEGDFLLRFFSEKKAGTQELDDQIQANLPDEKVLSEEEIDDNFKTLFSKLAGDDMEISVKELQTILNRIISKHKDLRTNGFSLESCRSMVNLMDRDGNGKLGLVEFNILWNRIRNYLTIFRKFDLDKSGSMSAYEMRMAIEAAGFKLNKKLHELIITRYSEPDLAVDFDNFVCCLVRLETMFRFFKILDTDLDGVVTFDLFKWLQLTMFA

Row | Structure (SMILES) | IC50 [1] | Ki [2] | Ki [3] | Activity [4]
1 | O=C(NCc1cn(-c2cc(C(F)(F)F)cc(C(F)(F)F)c2)nn1)[C@H](Cc1cscn1)NC(=O)[C@H]1O[C@@H]1C(=O)O | > 1000 nM | – | – | –
2 | CC(C)C[C@H](NC(=O)[C@H]1O[C@@H]1C(=O)O)C(=O)NCCCCNC(=O)CCCC[C@@H]1SC[C@@H]2NC(=O)N[C@@H]21 | 100 nM | – | – | –
3 | CC(C)C[C@H](NC(=O)[C@H]1O[C@@H]1C(=O)O)C(=O)NCCCCN=C(N)N [E-64] | 100 nM | 5080 nM | 3960 nM | Dose-dependent effect
4 | O=C(Nc1nc(-c2ccc(F)cc2)cs1)[C@H](Cc1cscn1)NC(=O)[C@H]1O[C@@H]1C(=O)O | 100 nM | 5310 nM | 2590 nM | –
5 | NS(=O)(=O)c1ccc(-n2cc(CNC(=O)[C@H](Cc3cscn3)NC(=O)[C@H]3O[C@@H]3C(=O)O)nn2)cc1 | > 1000 nM | – | – | –
6 | CC(C)C[C@H](NC(=O)[C@H]1O[C@@H]1C(=O)O)C(=O)NCCCCNS(=O)(=O)c1ccc(F)cc1 | 150 nM | – | – | –
7 | Cc1cc(C)c(-n2cc(CNC(=O)[C@H](Cc3cscn3)NC(=O)[C@H]3O[C@@H]3C(=O)O)nn2)c(C)c1 | > 1000 nM | – | – | –
8 | CC(C)C[C@H](NC(=O)[C@H]1O[C@@H]1C(=O)O)C(=O)NCCCCNC(=O)CCCCC1CCSS1 (stereo partly specified) | 100 nM | – | – | –
9 | CC(C)C[C@H](NC(=O)[C@H]1O[C@@H]1C(=O)O)C(=O)Nc1nc(-c2ccc(F)cc2)cs1 | – | 1620 nM | – | Dose-dependent effect
10 | O=C(NCc1cn(-c2c(F)cccc2F)nn1)[C@H](Cc1cscn1)NC(=O)[C@H]1O[C@@H]1C(=O)O | > 1000 nM | – | – | –
